Experimental data taken from ChEMBL document CHEMBL3244322, “5-O-Alkylated derivatives of 5-hydroxy-2'-deoxyuridine as potential antiviral agents. Anti-herpes activity of 5-propynyloxy-2'-deoxyuridine” (J Med Chem, 1978).
Values after ≈ are worked out from the molar mass of the structure shown. Active and inactive are the calls of the source. The rule behind the calls is not given here.

Assays:
Human alphaherpesvirus 1 [1] = assay: Antiviral activity against Herpes simplex virus 1 KOS infected in primary rabbit kidney cells assessed as inhibition of virus-induced cytopathogenicity; type: functional; settings: Human alphaherpesvirus 1, KOS
Human alphaherpesvirus 1 [2] = assay: Antiviral activity against Herpes simplex virus 1 KOS infected in human skin fibroblasts primed with interferon and superinduced with cyclohexamide and actinomycin D assessed as inhibition of virus-induced cytopathogenicity; type: functional; settings: Human alphaherpesvirus 1, KOS
[3] = test system: Vesicular stomatitis virus; assay: Antiviral activity against Vesicular stomatitis virus infected in primary rabbit kidney cells assessed as inhibition of virus-induced cytopathogenicity; type: functional, organism-based
[4] = test system: Vesicular stomatitis virus; assay: Antiviral activity against Vesicular stomatitis virus infected in human skin fibroblasts primed with interferon and superinduced with cyclohexamide and actinomycin D assessed as inhibition of virus-induced cytopathogenicity; type: functional, organism-based
[5] = Cytotoxicity against mouse L cells assessed as suppression of replication at 10^-3 M; type: cell-based; settings: l929, 1000 µM
[6] = Ratio of I50 for DNA synthesis in primary rabbit kidney cells by [3H]-dT incorporation assay to MIC50 for Herpes simplex virus 1 KOS
Outline: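 DNA synthesis in uninfected PRK cells measured by [3H]-dT incorporation. The concentration giving 50% reduction is set against the concentration giving 50% reduction in herpes virus cytopathogenicity.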

[7] = Cytotoxicity against mouse L cells assessed as suppression of replication; type: cell-based; settings: l929

Row | Structure (SMILES) | MIC (Human alphaherpesvirus 1 [1]) | MIC (Human alphaherpesvirus 1 [2]) | inhibition [3] | inhibition [4] | Activity [5] | Ratio [6] | Activity [7]
1 | Cc1ccc(COc2cn([C@@H]3O[C@H](CO)[C@@H](O)[C@H]3O)c(=O)[nH]c2=O)cc1 | > 600 µM | > 600 µM | inactive | inactive |  |  | 
2 | O=c1[nH]c(=O)n([C@H]2C[C@H](O)[C@@H](CO)O2)cc1OCc1ccccc1 | > 120 µM | > 450 µM | inactive | inactive |  |  | 
3 | C#CCOc1cn([C@H]2C[C@H](O)[C@@H](CO)O2)c(=O)[nH]c1=O | 2.6 µM (≈ 0.734 µg/mL) | 3.5 µM (≈ 0.988 µg/mL) | inactive | inactive | Non-toxic | 150 | 
4 | O=c1[nH]c(=O)n([C@H]2C[C@H](O)[C@@H](CO)O2)cc1I [IDOXURIDINE] | 1.4 µM (≈ 0.496 µg/mL) | 0.35 µM (≈ 0.124 µg/mL) |  |  |  |  | Toxic
5 | Nc1ncnc2c1ncn2[C@@H]1O[C@H](CO)[C@@H](O)[C@@H]1O [VIDARABINE] | 14 µM (≈ 3.74 µg/mL) | 3.5 µM (≈ 0.935 µg/mL) |  |  |  |  | 
6 | O=c1[nH]c(=O)n([C@@H]2O[C@H](CO)[C@@H](O)[C@H]2O)cc1OCc1ccccc1 | > 600 µM | > 600 µM | inactive | inactive |  |  | 
7 | O=c1[nH]c(=O)n([C@@H]2O[C@H](CO)[C@@H](O)[C@H]2O)cc1OCc1ccc([N+](=O)[O-])cc1 | > 600 µM | > 600 µM | inactive | inactive |  |  | 
8 | C=CCOc1cn([C@@H]2O[C@H](CO)[C@@H](O)[C@H]2O)c(=O)[nH]c1=O | > 600 µM | > 600 µM | inactive | inactive |  |  | 
9 | O=c1[nH]c(=O)n([C@H]2C[C@H](O)[C@@H](CO)O2)cc1O | 16 µM (≈ 3.91 µg/mL) | 3.5 µM (≈ 0.855 µg/mL) |  |  |  |  | 
10 | O=c1[nH]c(=O)n([C@H]2C[C@H](O)[C@@H](CO)O2)cc1OCc1ccc([N+](=O)[O-])cc1 | > 260 µM | > 520 µM | inactive | inactive |  |  | 
11 | C=CCOc1cn([C@H]2C[C@H](O)[C@@H](CO)O2)c(=O)[nH]c1=O | 14 µM (≈ 3.98 µg/mL) | 140 µM (≈ 39.8 µg/mL) | inactive | inactive |  |  | 
12 | O=C(O)COc1cn([C@H]2C[C@H](O)[C@@H](CO)O2)c(=O)[nH]c1=O | > 600 µM |  | inactive | inactive |  |  | 
13 | NC(=O)COc1cn([C@H]2C[C@H](O)[C@@H](CO)O2)c(=O)[nH]c1=O | 140 µM (≈ 42.2 µg/mL) | 260 µM (≈ 78.3 µg/mL) | inactive | inactive |  |  | 
14 | NC(=O)COc1cn([C@@H]2O[C@H](CO)[C@@H](O)[C@H]2O)c(=O)[nH]c1=O | > 600 µM | > 600 µM | inactive | inactive |  |  | 
